Structures can show the parent of a compound that is named as a salt.
Legend:
Cavia porcellus [1] = species on record: Cavia porcellus; assay: Ability to prevent constrictions induced by SRS-A (slow reacting substance of anaphylaxis) in guinea pig ileum; format: functional
How it was run: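 Ileum segments (1.5 cm) from 200–250 g guinea pigs are held in Tyrode's solution with 10^-6 M atropine sulfate and 10^-6 M pyrilamine maleate, at 37 °C, aerated with 95% O2/5% CO2. SRS-A comes from egg albumin challenge of chopped lung from actively sensitized guinea pigs, dosed to give 50% of maximal isotonic contraction. Compound is added 3 min before challenge. Three concentrations (10–90% inhibition) are run in duplicate, and IC50 is taken from the log dose-response curve.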

Cavia porcellus [2] = species on record: Cavia porcellus; assay: Ability to prevent constrictions induced by SRS-A (slow reacting substance of anaphylaxis) in guinea pig ileum at a concentration of 1x 10E-5 M; format: functional

| Compound | IC50 (Cavia porcellus [1]) [nM] | inhibition at 10 µM (Cavia porcellus [2]) [%] |
| --- | --- | --- |
| CC(C)c1ccc2nc3ccc(C(=O)NCCN(C4CCCCC4)C4CCCCC4)cn3c(=O)c2c1 | 2000 |  |
| CCCCCOC(=O)c1ccc2nc3ccc(C(C)C)cc3c(=O)n2c1 |  | 10 |
| CCN(CC)CCOC(=O)c1ccc2nc3ccc(OC(C)C)cc3c(=O)n2c1 |  | 17 |
| CC(C)c1ccc2nc3ccc(C(=O)NCCN(c4ccccc4)c4ccccc4)cn3c(=O)c2c1 | 10000 |  |
| CC(C)c1ccc2nc3ccc(C(=O)NCCN(C)C)cn3c(=O)c2c1 |  | 42 |
| CC(C)c1ccc2nc3ccc(C(=O)NCCN4CCN(C(c5ccccc5)c5ccccc5)CC4)cn3c(=O)c2c1 | 1000 |  |
| CC(C)c1ccc2nc3ccc(C(=O)NCCN4CCC(c5ccccc5)CC4)cn3c(=O)c2c1 | 1000 |  |
| CCN(CC)CCOC(=O)c1ccc2nc3ccc(SC)cc3c(=O)n2c1 |  | 0 |
| CC(C)c1ccc2nc3ccc(C(=O)NCCN4CCN(C)CC4)cn3c(=O)c2c1 |  | 34 |
| CCC(C)c1ccc2nc3ccc(C(=O)NCCN(CC)CC)cn3c(=O)c2c1 (stereo not drawn) | 10000 |  |
| CCN(CC)CCNC(=O)c1ccc2nc3ccc(CC(C)C)cc3c(=O)n2c1 | 1000 |  |
| CC(C)c1ccc2nc3ccc(C(=O)OCCN4CCCCC4)cn3c(=O)c2c1 | 6000 |  |
| CC(C)c1ccc2nc3ccc(C(=O)NCCN4CCCCC4)cn3c(=O)c2c1 |  | 15 |
| CC(C)c1ccc2nc3ccc(C(=O)NCCNc4ccccc4)cn3c(=O)c2c1 | 2500 |  |
| CCCc1c(OCC(O)COc2ccc3c(=O)cc(C(=O)O)oc3c2CCC)ccc(C(C)=O)c1O (stereo not drawn) [FPL-55712 SODIUM SALT] | 35 |  |
| CCN(CC)CCNC(=O)c1ccc2nc3ccc(C(C)(C)C)cc3c(=O)n2c1 | 10000 |  |
| CC(C)c1ccc2nc3ccc(C(=O)NCCN4CCC(Cc5ccccc5)CC4)cn3c(=O)c2c1 | 1000 |  |
| CCN(CC)CC(C)OC(=O)c1ccc2nc3ccc(C(C)C)cc3c(=O)n2c1 (stereo not drawn) | 10000 |  |
| CCN(CC)CCOC(=O)c1ccc2nc3ccc(OC)cc3c(=O)n2c1 |  | 0 |
| CCN(CC)CCOC(=O)c1ccc2nc3ccc(C(C)C)cc3c(=O)n2c1 | 4000 |  |
| CCN(CC)CCCNC(=O)c1ccc2nc3ccc(C(C)C)cc3c(=O)n2c1 |  | 37 |
| CCN(CC)CCOC(=O)c1ccc2nc3ccc(C(C)C)cn3c(=O)c2c1 |  | 5 |
| CC(C)c1ccc2nc3ccc(C(=O)NCCN4C(C)(C)CCCC4(C)C)cn3c(=O)c2c1 | 1000 |  |
| CC(C)c1ccc2nc3ccc(C(=O)NCCN4CCN(c5ccccc5)CC4)cn3c(=O)c2c1 | 1000 |  |
| CCN(CC)CCOC(=O)c1ccc2nc3ccc(C)cc3c(=O)n2c1 |  | 11 |
| CCN(CC)CCNC(=O)c1ccc2nc3ccc(C(C)C)cn3c(=O)c2c1 |  | 6 |
| CC(C)c1ccc2nc3ccc(C(=O)NCCN(C(C)C)C(C)C)cn3c(=O)c2c1 | 1000 |  |
| CCN(CC)CCNC(=O)c1ccc2nc3ccc(C(C)C)cc3c(=O)n2c1 | 5000 |  |

From ChEMBL document CHEMBL1122396, “Antagonists of slow-reacting substance of anaphylaxis. 1. Pyrido[2,1-b]quinazolinecarboxylic acid derivatives” (J Med Chem, 1983)
